# According to ChEMBL document CHEMBL1154045, “In vitro and in vivo anticancer activity of 2-deacetoxytaxinine J and synthesis of novel taxoids and their in vitro anticancer activity” (Eur J Med Chem, 2009):
# Activity calls are given as the source filed them. The rule behind the calls is not given here.
# How the values were obtained:
# MCF7 = assay: Anticancer activity against estrogen-positive human MCF7 cells after 18 hrs by MTT assay; type: functional, cell-based; conditions: MCF7, 18 h
# Method in brief: (§1)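 MTT assay: 1 × 10⁴ cells/well seeded in DMEM with 10% FBS and held 24 h at 37 °C in a CO₂ incubator. Compounds were diluted in culture medium and added alongside a vehicle control. After 18 h of exposure, MTT (5 mg/mL stock) was added and plates were incubated a further 4 h.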
# HEK293 = assay: Cytotoxicity against HEK293 cells after 18 hrs by MTT assay; type: cell-based; conditions: Homo sapiens, HEK293, 18 h; method in brief: as §1
# MDA-MB-231 = assay: Anticancer activity against estrogen-receptor-negative human MDA-MB-231 cells after 18 hrs by MTT assay; type: functional, cell-based; conditions: MDA-MB-231, 18 h; method in brief: as §1
# A2780 ADR = assay: Reversal of P-gp-mediated multidrug resistance in human 2780AD cells assessed as vincristine accumulation; type: cell-based
# Rattus norvegicus = assay: Antitumor activity against DMBA-induced mammary tumor in Sprague-Dawley rat assessed as tumor regression at 10 mg/kg, po administered for 30 days; type: functional, organism-based; set-up: dose 10 mg/kg
SMILES,IC50 (MCF7),IC50 (HEK293),IC50 (MDA-MB-231),Activity (A2780 ADR),Activity (Rattus norvegicus)
C=C1[C@@H](OC(=O)CCc2ccccc2)C[C@H](OC(C)=O)[C@]2(C)[C@@H]1C[C@@H]1C[C@H](OC(C)=O)C(C)=C([C@@H](OC(C)=O)[C@@H]2OC(C)=O)C1(C)C,15 µM,10 µM,20 µM,,
C=C1[C@@H](OC(=O)[C@@H](O)[C@H](O)c2ccccc2)C[C@H](OC(C)=O)[C@]2(C)[C@@H]1C[C@@H]1C[C@H](OC(C)=O)C(C)=C([C@@H](OC(C)=O)[C@@H]2OC(C)=O)C1(C)C,> 50 µM,> 50 µM,13 µM,,
C=C1[C@@H](OC(=O)Cc2ccccn2)C[C@H](OC(C)=O)[C@]2(C)[C@@H]1C[C@@H]1C[C@H](OC(C)=O)C(C)=C([C@@H](OC(C)=O)[C@@H]2OC(C)=O)C1(C)C,28 µM,> 50 µM,> 50 µM,,
C=C1[C@@H](OC(=O)/C=C/c2cccnc2)C[C@H](OC(C)=O)[C@]2(C)[C@@H]1C[C@@H]1C[C@H](OC(C)=O)C(C)=C([C@@H](OC(C)=O)[C@@H]2OC(C)=O)C1(C)C,34 µM,> 50 µM,> 50 µM,,
C=C1[C@@H](OC(=O)/C=C/c2ccccc2)C[C@H](OC(C)=O)[C@]2(C)[C@@H]1C[C@@H]1C[C@H](OC(C)=O)C(C)=C([C@@H](OC(C)=O)[C@@H]2OC(C)=O)C1(C)C,20 µM,> 50 µM,10 µM,266%,Active
C=C1[C@@H](OC(=O)c2cccnc2)C[C@H](OC(C)=O)[C@]2(C)[C@@H]1C[C@@H]1C[C@H](OC(C)=O)C(C)=C([C@@H](OC(C)=O)[C@@H]2OC(C)=O)C1(C)C,> 50 µM,> 50 µM,> 50 µM,,
CC(=O)O[C@H]1C(=O)[C@@]2(C)[C@H]([C@H](OC(=O)c3ccccc3)[C@]3(O)C[C@H](OC(=O)[C@H](O)[C@@H](NC(=O)c4ccccc4)c4ccccc4)C(C)=C1C3(C)C)[C@]1(OC(C)=O)CO[C@@H]1C[C@@H]2O [PACLITAXEL],,43 µM,,,
CC/C(=C(\c1ccccc1)c1ccc(OCCN(C)C)cc1)c1ccccc1 [TAMOXIFEN],12 µM,,24 µM,,
COc1ccc(CCN(C)CCCC(C#N)(c2ccc(OC)c(OC)c2)C(C)C)cc1OC (stereo not given),,,,254%,
C=C1[C@@H](OC(=O)CCc2cccnc2)C[C@H](OC(C)=O)[C@]2(C)[C@@H]1C[C@@H]1C[C@H](OC(C)=O)C(C)=C([C@@H](OC(C)=O)[C@@H]2OC(C)=O)C1(C)C,39 µM,> 50 µM,> 50 µM,,
C=C1[C@H]2C[C@@H]3C[C@H](OC(C)=O)C(C)=C([C@@H](OC(C)=O)[C@H](OC(C)=O)[C@]2(C)[C@@H](OC(C)=O)C[C@@H]1O)C3(C)C,> 50 µM,> 50 µM,> 50 µM,,
